Measured values collected from several papers.
Compare with care: the assays were run in different laboratories.
Target: Serine/threonine-protein kinase TAO3 (TAOK3, Homo sapiens, UniProt Q9H2K8)
Sequence (Q9H2K8 1-898, as in one of the studies): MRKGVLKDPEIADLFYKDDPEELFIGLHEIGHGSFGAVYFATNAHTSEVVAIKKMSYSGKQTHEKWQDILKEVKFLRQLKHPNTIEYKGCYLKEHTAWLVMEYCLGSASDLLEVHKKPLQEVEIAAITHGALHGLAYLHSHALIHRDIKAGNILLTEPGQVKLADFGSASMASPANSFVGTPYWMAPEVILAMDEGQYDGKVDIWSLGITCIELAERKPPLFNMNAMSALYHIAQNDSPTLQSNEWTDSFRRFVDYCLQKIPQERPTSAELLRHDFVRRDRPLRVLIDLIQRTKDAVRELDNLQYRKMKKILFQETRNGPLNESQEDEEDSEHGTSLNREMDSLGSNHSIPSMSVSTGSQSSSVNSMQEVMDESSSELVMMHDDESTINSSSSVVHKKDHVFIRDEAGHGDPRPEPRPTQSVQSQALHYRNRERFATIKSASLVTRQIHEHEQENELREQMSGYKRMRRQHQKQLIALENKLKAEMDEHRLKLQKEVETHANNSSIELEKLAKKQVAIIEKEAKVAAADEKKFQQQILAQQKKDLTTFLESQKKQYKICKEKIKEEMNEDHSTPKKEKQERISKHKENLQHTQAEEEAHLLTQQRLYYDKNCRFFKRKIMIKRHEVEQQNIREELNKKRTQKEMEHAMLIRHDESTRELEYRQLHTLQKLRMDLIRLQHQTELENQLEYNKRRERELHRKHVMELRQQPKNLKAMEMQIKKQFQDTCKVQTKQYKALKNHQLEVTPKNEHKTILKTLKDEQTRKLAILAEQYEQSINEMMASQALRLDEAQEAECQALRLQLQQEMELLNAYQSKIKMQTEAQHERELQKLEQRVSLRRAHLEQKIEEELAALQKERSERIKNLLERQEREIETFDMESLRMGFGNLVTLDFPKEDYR

SMILES | read-out | method | tested at | remaining binding [%]
CCN1CCN(Cc2ccc(C(=O)Nc3ccc(C)c(Oc4ccc5c(c4)CC(=O)N5)c3)cc2C(F)(F)F)CC1 | binding | competition with immobilised ligand | 1 µM | 100
CNC(=O)[C@@H]1CC[C@@H](n2c(-c3ccc4cnccc4c3)nc3ccc(C(=O)NCc4cccc(C(N)=O)c4)cc32)C1 | binding | competition with immobilised ligand | 1 µM | 93
Cn1cc(Cl)c2c(Oc3c(F)cc(Nc4cc(Cl)nc(N)n4)cc3F)ccnc21 | cell-free assay | competition with immobilised ligand | 0.1 µM | 100
Cc1cnc(Nc2ccc(C(=O)N3CCC(N4CCCC4)CC3)cc2)nc1-c1cc2ccccc2s1 | binding | competition with immobilised ligand | 1 µM | 77
C[C@@H]1CN(c2cc(-c3nn(C)c4ccc(OC5(C)CC5)cc34)ncn2)C[C@H](C)O1 | binding | competition with immobilised ligand | 1 µM | 35
COc1ncc2cc3ccccc3nc2c1C#N | cell-free assay | competition with immobilised ligand | 5 µM | 100
CN(C)c1nccc(-c2cnc3ncccn23)n1 | binding | – | 1 µM | 68
O=C1CCc2cc(Nc3cc(OC4CCOCC4)c([N+](=O)[O-])cc3Cl)ccc2N1 | cell-free assay | competition with immobilised ligand | 1 µM | 81
COc1cnc(Nc2cccc(S(N)(=O)=O)c2)nc1N1CCN(c2ccccc2)C(=O)C1 | binding | competition with immobilised ligand | 1 µM | 93
C[C@H]1CCN(c2nccc(-c3cnn4ncccc34)n2)C1 | binding | – | 1 µM | 86
O=C(Nc1c[nH]nc1C(=O)NC1CCNCC1)c1cc(F)cc(F)c1 | binding | competition with immobilised ligand | 1 µM | 70
c1cnn2ncc(-c3ccnc(N4CCC45COC5)n3)c2c1 | binding | – | 1 µM | 73
CCC(=O)N[C@H]1CC[C@@H](C(=O)N(C)c2ccc(-c3nc4ccccc4o3)cc2)C1 | cell-free assay | competition with immobilised ligand | 1 µM | 70
CC1CCCN1c1nccc(-c2cnn3ncccc23)n1 (stereo not shown) | binding | – | 1 µM | 48
O=C(NCCCN1CCOCC1)c1ccc(Nc2nccc(-c3cc4ccccc4s3)n2)cc1 | binding | competition with immobilised ligand | 1 µM | 82
c1cncc(-c2cccc(Nc3nccc(NC4CCCCC4)n3)c2)c1 | binding | competition with immobilised ligand | 10 µM | 98
Cc1cnn2ncc(-c3ccnc(N(C)C)n3)c2c1 | binding | – | 1 µM | 91
Nc1cnc(N2CCc3cc(S(=O)(=O)Nc4c(F)cc(Cl)cc4F)cc(N4CCCC4=O)c32)nc1 | cell-free assay | competition with immobilised ligand | 1 µM | 70
CN(C)c1ncc(F)c(-c2cnn3ncccc23)n1 | binding | – | 1 µM | 78
Cn1nc(C(F)(F)F)cc1-c1cnc(N2CCc3cc(S(=O)(=O)Nc4c(F)cc(Cl)cc4F)cc(N4CCCC4=O)c32)nc1 | cell-free assay | competition with immobilised ligand | 1 µM | 93
N[C@H]1CCN(c2nccc(-c3cnn4ncccc34)n2)C1 | binding | – | 1 µM | 100
O=C(c1ccc(Nc2ncc(Cl)c(-c3cc4ccccc4s3)n2)cc1)N1CCC(N2CCCC2)CC1 | binding | competition with immobilised ligand | 1 µM | 68
